Structures are written as SMILES. Values after ≈ are worked out from the molar mass of the structure shown. Active and inactive are the calls of the source. The calls are words filed in the database; no cut-off is given here.

The target of series [1] is T1, Angiopoietin-1 receptor (Homo sapiens, UniProt Q02763). The experiment in a line: Inhibition of Tie-2 phosphorylation by cell based assay.
Series [2] can be described thus: Cmax in rat at 1 mg/kg, po. The format is ADME, organism-based. More on the design: dose 1 mg/kg, route oral. To be noted: in vivo.
Series [3] is described as follows: (§1) Protein binding in rat plasma. The format is ADME, cell-free. To be noted: read-out: PPB (converted).
Series [4] relates to Rattus norvegicus. Put plainly: Hypotensive activity in rat assessed as reversal of angiopoietin-1-induced reduction in blood pressure at 20 mg/kg, iv. The format is functional, organism-based. More on the design: dose 20 mg/kg. The procedure, abridged: (§2)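 Male Alderley Park rats anaesthetised with α-chloralose iv, maintained with thiopentone ip. Carotid artery cannulated for blood pressure recording by pressure transducer. Jugular vein cannulated for bolus VEGF or Ang-1 in 0.85% NaCl. Ang-1 was baculovirus/insect-cell expressed, 40–60 µg per batch, adjusted to give a 10–20 mmHg fall. Compound or vehicle given iv (25% w/v hydroxypropyl-β-cyclodextrin, Sorensen phosphate pH 5.5).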

Series [5] relates to Rattus norvegicus. Put plainly: Hypotensive activity in rat assessed as VEGF-induced reduction in blood pressure at 20 mg/kg, iv. Type of series: functional, organism-based. More on the design: dose 20 mg/kg. The procedure, abridged: as §2
Series [6] deals with Plasma. The description is as §1. Type of series: ADME, cell-free.
The nature of series [7]: Aqueous solubility at pH 7.
Series [8] is described as follows: Bioavailability in rat at 2 mg/kg, iv and 5 mg/kg, po. Type of series: ADME, organism-based. To be noted: in vivo.
Series [9] is described as follows: Half life in rat at 5 mg/kg, po. The format is ADME, organism-based. More on the design: dose 5 mg/kg, route oral. The settings on record: in vivo.
A short description of series [10]: Volume of distribution at steady state in rat at 2 mg/kg, iv and 5 mg/kg, po. Type of series: ADME, organism-based. To be noted: in vivo, read-out: Vdss.
The nature of series [11]: Clearance in rat at 2 mg/kg, iv and 5 mg/kg, po. Type of series: ADME, organism-based. To be noted: in vivo.
For series [12], the target named is T1, Angiopoietin-1 receptor. The experiment in a line: Inhibition of Tie-2.
Series [13] can be described thus: Lipophilicity, log D of the compound. The settings on record: octanol/water.
For series [14], the target named is Vascular endothelial growth factor receptor 2 (Homo sapiens) (UniProt P35968). Put plainly: Inhibition of FLt.
The target of series [15] is Vascular endothelial growth factor receptor 1 (Homo sapiens) (UniProt P17948). Put plainly: Inhibition of Flt-1.
Chain of Vascular endothelial growth factor receptor 1 (Homo sapiens) (P17948 whole entry, looked up): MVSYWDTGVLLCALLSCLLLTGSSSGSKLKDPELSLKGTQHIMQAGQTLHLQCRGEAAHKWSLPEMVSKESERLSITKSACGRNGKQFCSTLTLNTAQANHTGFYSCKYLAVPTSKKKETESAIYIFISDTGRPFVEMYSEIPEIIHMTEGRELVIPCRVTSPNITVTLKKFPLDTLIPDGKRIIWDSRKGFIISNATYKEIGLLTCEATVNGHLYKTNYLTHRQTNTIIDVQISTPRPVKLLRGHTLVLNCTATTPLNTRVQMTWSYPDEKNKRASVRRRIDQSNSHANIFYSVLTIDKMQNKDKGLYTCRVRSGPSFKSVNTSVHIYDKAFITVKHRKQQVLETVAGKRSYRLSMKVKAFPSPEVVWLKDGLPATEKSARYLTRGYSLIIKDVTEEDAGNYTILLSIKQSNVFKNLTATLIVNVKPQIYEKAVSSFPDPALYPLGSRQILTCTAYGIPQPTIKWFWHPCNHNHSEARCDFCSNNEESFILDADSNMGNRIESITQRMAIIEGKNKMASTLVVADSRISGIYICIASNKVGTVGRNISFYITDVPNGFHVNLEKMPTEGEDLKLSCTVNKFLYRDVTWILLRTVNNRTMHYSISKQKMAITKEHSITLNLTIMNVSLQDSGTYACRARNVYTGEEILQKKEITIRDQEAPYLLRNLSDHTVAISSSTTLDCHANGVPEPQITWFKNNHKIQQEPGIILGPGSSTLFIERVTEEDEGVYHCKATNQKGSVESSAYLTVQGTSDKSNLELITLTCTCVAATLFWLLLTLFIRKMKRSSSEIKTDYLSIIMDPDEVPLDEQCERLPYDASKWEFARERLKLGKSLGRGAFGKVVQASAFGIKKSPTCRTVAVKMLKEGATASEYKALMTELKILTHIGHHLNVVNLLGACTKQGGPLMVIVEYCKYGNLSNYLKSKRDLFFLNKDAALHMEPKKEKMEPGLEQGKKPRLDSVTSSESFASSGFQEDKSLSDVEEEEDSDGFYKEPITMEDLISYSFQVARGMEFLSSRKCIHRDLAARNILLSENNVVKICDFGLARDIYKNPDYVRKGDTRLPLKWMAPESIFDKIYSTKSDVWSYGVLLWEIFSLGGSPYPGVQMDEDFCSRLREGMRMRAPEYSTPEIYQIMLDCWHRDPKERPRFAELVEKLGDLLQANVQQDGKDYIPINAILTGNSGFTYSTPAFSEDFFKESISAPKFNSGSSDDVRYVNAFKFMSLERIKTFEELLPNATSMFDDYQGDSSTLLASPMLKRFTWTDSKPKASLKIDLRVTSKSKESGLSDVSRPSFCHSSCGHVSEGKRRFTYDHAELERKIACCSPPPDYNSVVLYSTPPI

T1 sequence (Q02763 whole entry): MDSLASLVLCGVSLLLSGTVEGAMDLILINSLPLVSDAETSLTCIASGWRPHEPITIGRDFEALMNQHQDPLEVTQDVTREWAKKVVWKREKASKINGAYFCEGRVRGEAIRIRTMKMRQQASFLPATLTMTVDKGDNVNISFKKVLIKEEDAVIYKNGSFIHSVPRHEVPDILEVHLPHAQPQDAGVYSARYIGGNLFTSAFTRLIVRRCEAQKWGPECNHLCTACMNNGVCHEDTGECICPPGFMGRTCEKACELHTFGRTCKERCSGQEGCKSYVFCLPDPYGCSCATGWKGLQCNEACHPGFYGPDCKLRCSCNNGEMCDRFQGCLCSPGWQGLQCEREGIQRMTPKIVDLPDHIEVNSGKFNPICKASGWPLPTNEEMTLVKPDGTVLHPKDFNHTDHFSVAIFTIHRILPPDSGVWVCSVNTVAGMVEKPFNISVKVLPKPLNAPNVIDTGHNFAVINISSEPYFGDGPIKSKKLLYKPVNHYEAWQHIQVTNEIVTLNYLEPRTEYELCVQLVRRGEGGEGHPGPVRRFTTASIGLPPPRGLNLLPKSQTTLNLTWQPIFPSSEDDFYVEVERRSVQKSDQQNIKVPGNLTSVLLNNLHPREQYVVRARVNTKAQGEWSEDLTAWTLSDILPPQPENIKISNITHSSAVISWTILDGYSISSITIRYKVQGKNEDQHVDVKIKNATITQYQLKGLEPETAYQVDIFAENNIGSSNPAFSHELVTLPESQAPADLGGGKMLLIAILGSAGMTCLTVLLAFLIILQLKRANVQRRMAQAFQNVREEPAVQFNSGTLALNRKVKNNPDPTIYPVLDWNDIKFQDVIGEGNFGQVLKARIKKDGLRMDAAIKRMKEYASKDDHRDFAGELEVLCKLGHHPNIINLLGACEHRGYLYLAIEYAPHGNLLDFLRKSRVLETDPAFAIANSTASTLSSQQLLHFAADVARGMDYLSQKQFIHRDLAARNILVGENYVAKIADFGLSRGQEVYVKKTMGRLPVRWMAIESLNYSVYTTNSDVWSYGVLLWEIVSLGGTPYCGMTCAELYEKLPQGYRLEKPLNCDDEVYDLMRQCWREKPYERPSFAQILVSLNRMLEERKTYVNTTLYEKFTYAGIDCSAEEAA

As for `Cc1cc(NC(=O)Nc2cccc(-c3ncn(C)c3-c3cc4c(N)ncnc4s3)c2)on1`, the IC50 in series [1] was determined as 0.34 µM. Further, in [2], the Cmax was found to be 9 nM.
In series [1], `Cn1cnc(-c2cccc(NC(=O)Nc3ccccc3)c2)c1-c1cc2c(N)ncnc2s1` displayed an IC50 of 1.4 µM.
For the compound `Nc1ncnc2sc(-c3c(-c4ccccc4)ncn3Cc3ccccc3N3CCOCC3)nc12`, the fraction unbound in series [3] was 0.058. In [1], this compound displayed an IC50 of 0.44 µM. Moreover, in series [4], the result was Active. The outcome in series [5] was inactive.
Regarding `Cn1cnc(-c2cccc(NC(=O)Nc3cc(C(F)(F)F)ccc3F)c2)c1-c1cc2c(N)ncnc2s1`, in series [1], the IC50 was found to be 0.07 µM.
Turning to `Cn1cnc(-c2ccccc2)c1-c1nc2c(N)ncnc2s1`, the fraction unbound in series [3] is 0.052. The PPB in [6] was 94.6%. Further, in [7], the concentration in solution (solubility) came to 160 µM (≈ 49.3 µg/mL). The bioavailability in [8] was more than 100%. Moreover, the half-life in series [9] was 1.6 h. For the same compound, the Vd in series [10] was found to be 1.2 L/kg. For the same compound, the clearance in series [11] worked out at 30.1 mL/min/kg. The IC50 in series [12] was 20 µM. Besides, the logD in series [13] turned out to be 2.7.
As for `Cn1cnc(-c2ccccc2)c1-c1cc2c(N)ncnc2s1`, in series [3], the fraction unbound was 0.045. For the same compound, the IC50 was 1.8 µM in series [1], 34 µM in series [12], 22 µM in series [14] and 10 µM in [15]. Moreover, the bioavailability in [8] is more than 100%. This compound also showed a half-life in [9] of 1.8 h. For the same compound, the Vd in [10] is 1.4 L/kg. Besides, the clearance in series [11] is 39 mL/min/kg.
For the compound `CC(C)Cn1cnc(-c2ccccc2)c1-c1nc2c(N)ncnc2s1`, the fraction unbound in series [3] was 0.059. Also, the solubility in series [7] came to 70 µM (≈ 24.5 µg/mL). In [1], this compound came in with an IC50 of 0.49 µM.
Regarding `Cc1ccc(Sc2cccc(-c3ncn(C)c3-c3cc4c(N)ncnc4s3)c2)cc1`, the IC50 in series [1] worked out at 1.4 µM.
As for `Nc1ncnc2sc(-c3c(-c4ccccc4)ncn3CC3CCCCC3)nc12`, the fraction unbound in series [3] was 0.016.
`Nc1ncnc2sc(-c3c(-c4ccccc4)ncn3C[C@H]3CCCO3)nc12`: the fraction unbound in series [3] is 0.2. In series [1], this compound had an IC50 of 0.37 µM.
Turning to `CCn1cnc(-c2ccccc2)c1-c1nc2c(N)ncnc2s1`, the solubility in series [7] came to 171 µM (≈ 55.1 µg/mL). Besides, in series [1], the IC50 stood at 3 µM.
